This is an account of results in ChEMBL document CHEMBL3351518, “Synthesis and antibacterial activity of catecholate-ciprofloxacin conjugates” (Bioorg Med Chem, 2014).

Series [1] has as its system Pseudomonas aeruginosa. The experiment in a line: Antimicrobial activity against ciprofloxacin-resistant Pseudomonas aeruginosa AM 85 grown under succinate minimum medium in presence of 1 uM FeCl3 by broth microdilution method. It counts as functional. Summed up: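 Clinical efflux-mediated ciprofloxacin-resistant isolate AM 85, grown overnight at 35 °C in Tryptic Soy Broth and isolated on Tryptic Soy Agar. CLSI broth microdilution in succinate minimum medium, pH 7.0, supplemented with FeCl3 for iron-enriched conditions. Compounds were dissolved in DMSO (40 °C, 10 min sonication) and serially diluted two-fold, 0.0625–128. MIC is the highest dilution with clear wells.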

Series [2] is described as follows: Toxicity in human RBC assessed as induction of hemolysis after 1 hr relative to saponin. It counts as cell-based, Erythrocyte. The following applies: red blood cells (RBC), read-out: Activity. Put shortly:
(§1)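 Human red blood cells were washed three times in TRIS buffer (10 mmol/l TRIS, 150 mmol/l NaCl, pH 7.4) and suspended at 0.5% (v/v). 15 µL of test or control solution was added to 235 µL suspension, in triplicate, with 1% saponin as 100% hemolysis and DMSO/TRIS as negative controls. Incubation was 1 h at 37 °C. After centrifugation, supernatant OD was read at 405 nm.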

In series [3] the test system is Pseudomonas aeruginosa. The experiment in a line: Antimicrobial activity against ciprofloxacin-resistant Pseudomonas aeruginosa AM 85 grown under Mueller-Hinton medium by broth microdilution method. The class given is functional. Summed up: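 AM 85 is a clinical isolate with efflux-mediated ciprofloxacin resistance. Grown overnight at 35 °C in Tryptic Soy Broth, then streaked on Tryptic Soy Agar. CLSI broth microdilution in cation-adjusted Mueller–Hinton broth, pH 7.3. DMSO stock (40 °C warming, 10 min sonication) diluted two-fold, 0.0625–128. MIC is the highest dilution with clear wells.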
Background: In broth dilution the organism is exposed to a series of concentrations in liquid medium.

Series [4] relates to Pseudomonas aeruginosa. Put plainly: Antimicrobial activity against ciprofloxacin-resistant Pseudomonas aeruginosa AM 85 grown under succinate minimum medium by broth microdilution method. The class given is functional. Summed up:
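AM 85 is a clinical isolate with efflux-mediated ciprofloxacin resistance. Overnight growth at 35 °C in Tryptic Soy Broth, then Tryptic Soy Agar plates. CLSI broth microdilution in iron-deprived succinate minimum medium, pH 7.0, with no iron added. Two-fold dilutions (0.0625–128) from a DMSO stock made with 40 °C warming and 10 min sonication. MIC read as the highest dilution with clear wells.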

Series [5] concerns Pseudomonas aeruginosa. Put plainly: Antimicrobial activity against ciprofloxacin-sensitive Pseudomonas aeruginosa DSM 1117 grown under Mueller-Hinton medium by broth microdilution method. The class given is functional. Put shortly: (§2)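 Overnight cultures at 35 °C in Tryptic Soy Broth were streaked on Tryptic Soy Agar, and inocula were prepared per CLSI. Broth microdilution used two-fold serial dilutions of 0.0625–128 µg/mL from DMSO stocks made with gentle heating (40 °C) and 10 min sonication. Ciprofloxacin served as control in each series. MIC was the highest dilution with clear wells. Media: cation-adjusted Mueller–Hinton, pH 7.3; succinate minimum medium, pH 7.0, without or with 1 µM FeCl3 added.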

The subject of series [6] is Pseudomonas aeruginosa. The experiment in a line: Antimicrobial activity against ciprofloxacin-sensitive Pseudomonas aeruginosa DSM 1117 grown under succinate minimum medium by broth microdilution method. The class given is functional. Summed up: as §2
Series [7] has as its system Pseudomonas aeruginosa. Put plainly: Antimicrobial activity against ciprofloxacin-sensitive Pseudomonas aeruginosa DSM 1117 grown under succinate minimum medium in presence of 1 uM FeCl3 by broth microdilution method. The class given is functional. Summed up:
as §2

Series [8] can be described thus: Toxicity in human RBC assessed as induction of hemolysis at 384 ug/ml after 1 hr relative to saponin. The following applies: red blood cells (RBC), read-out: Activity. The class given is cell-based, Erythrocyte. Put shortly: as §1
The nature of series [9]: Induction of iron complexation in mixed H2O/DMSO solvent mixture (0.2 mole fraction of DMSO) at 1:3 mixture of […] at 25 degC at 3.0 <pH <4.1 by UV-visible spectrophotometry. The class given is physicochemical. Summed up:
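UV–visible spectra of 1:3 iron(III):ligand solutions were recorded across pH in H2O/DMSO at 0.2 DMSO mole fraction, 25 °C. pH was adjusted by automatic titrator addition of 0.1 M KOH prepared in the same solvent. The glass electrode was calibrated by titrating 0.1 M HCl with KOH in H2O/DMSO.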

Series [10] in a line: Toxicity in human RBC assessed as induction of hemolysis up to 384 ug/ml after 1 hr relative to saponin. It counts as cell-based, Erythrocyte. The settings on record: red blood cells (RBC), read-out: Activity. Summed up: as §1

SMILES strings stand for the structures. ≈ marks a conversion by molar mass, not a printed value. Bounds are passed on as bounds.

For orientation: MIC means the smallest concentration in the dilution series that meets the test's criterion for growth inhibition. In the case of `O=C(CCN1CCN(c2cc3c(cc2F)c(=O)c(C(=O)O)cn3C2CC2)CC1)OCC(CCCNC(=O)c1cccc(O)c1O)(CCCNC(=O)c1cccc(O)c1O)CCCNC(=O)c1cccc(O)c1O`, the MIC was greater than 128 µg/mL in the series on Pseudomonas aeruginosa [1]; greater than 128 µg/mL against Pseudomonas aeruginosa [3]; greater than 128 µg/mL against Pseudomonas aeruginosa [4]; greater than 128 µg/mL in the series on Pseudomonas aeruginosa [5]; greater than 128 µg/mL against Pseudomonas aeruginosa [6]; 64 µg/mL in the series with Pseudomonas aeruginosa [7]. In addition, the hemolysis at 1 h in series [2] is less than 10%.

Take `O=C(CN1CCN(c2cc3c(cc2F)c(=O)c(C(=O)O)cn3C2CC2)CC1)OCC(CCCNC(=O)c1cccc(O)c1O)(CCCNC(=O)c1cccc(O)c1O)CCCNC(=O)c1cccc(O)c1O`: the MIC with Pseudomonas aeruginosa [1] was greater than 128 µg/mL; against Pseudomonas aeruginosa [3] it was greater than 128 µg/mL; with Pseudomonas aeruginosa [4], greater than 128 µg/mL; with Pseudomonas aeruginosa [5] it was 8 µg/mL (≈ 8.02 µM); in the series on Pseudomonas aeruginosa [6], 8 µg/mL (≈ 8.02 µM); in the series on Pseudomonas aeruginosa [7] it was 4 µg/mL. Further, in [2], the hemolysis at 1 h is less than 10%.

Turning to `O=C(CCCN1CCN(c2cc3c(cc2F)c(=O)c(C(=O)O)cn3C2CC2)CC1)OCC(CCCNC(=O)c1cccc(O)c1O)(CCCNC(=O)c1cccc(O)c1O)CCCNC(=O)c1cccc(O)c1O`, the MIC with Pseudomonas aeruginosa [1] is greater than 128 µg/mL; against Pseudomonas aeruginosa [3], greater than 128 µg/mL; against Pseudomonas aeruginosa [4], greater than 128 µg/mL; in the series with Pseudomonas aeruginosa [5], 64 µg/mL (≈ 62.4 µM); in the series on Pseudomonas aeruginosa [6] it was 64 µg/mL (≈ 62.4 µM); in the series with Pseudomonas aeruginosa [7], 32 µg/mL. For the same compound, in [2], the hemolysis at 1 h was less than 10%.

With `O=C(NCCCC(CCCNC(=O)c1cccc(O)c1O)(CCCNC(=O)c1cccc(O)c1O)C(=O)N1CCN(c2cc3c(cc2F)c(=O)c(C(=O)O)cn3C2CC2)CC1)c1cccc(O)c1O`, the MIC with Pseudomonas aeruginosa [1], in the series with Pseudomonas aeruginosa [3], with Pseudomonas aeruginosa [4], in the series on Pseudomonas aeruginosa [5], in the series with Pseudomonas aeruginosa [6] and in the series on Pseudomonas aeruginosa [7] was greater than 128 µg/mL throughout. In [8], the hemolysis at 1 h, 384 ug/ml worked out at 40%.

Consider `O=C(O)c1cn(C2CC2)c2cc(N3CCN(C(=O)c4cccc(O)c4O)CC3)c(F)cc2c1=O`, for which the MIC with Pseudomonas aeruginosa [1] was 32 µg/mL; against Pseudomonas aeruginosa [3], greater than 128 µg/mL; against Pseudomonas aeruginosa [4], 64 µg/mL (≈ 137 µM); against Pseudomonas aeruginosa [5], greater than 128 µg/mL; against Pseudomonas aeruginosa [6] it was 32 µg/mL (≈ 68.5 µM); in the series on Pseudomonas aeruginosa [7], 16 µg/mL. For the same compound, in [9], the outcome was Active. Also, the hemolysis at 1 h in [10] was less than 10%.

`COC(=O)CN1CCN(c2cc3c(cc2F)c(=O)c(C(=O)O)cn3C2CC2)CC1`: the MIC was greater than 128 µg/mL in the series on Pseudomonas aeruginosa [1]; greater than 128 µg/mL in the series on Pseudomonas aeruginosa [3]; greater than 128 µg/mL against Pseudomonas aeruginosa [4]; 8 µg/mL (≈ 19.8 µM) against Pseudomonas aeruginosa [5]; 16 µg/mL (≈ 39.7 µM) against Pseudomonas aeruginosa [6]; 16 µg/mL in the series with Pseudomonas aeruginosa [7]. Moreover, the hemolysis at 1 h in series [10] is less than 10%.

Take `O=C(O)CN1CCN(c2cc3c(cc2F)c(=O)c(C(=O)O)cn3C2CC2)CC1`: the MIC in the series on Pseudomonas aeruginosa [1] turned out to be 16 µg/mL; in the series with Pseudomonas aeruginosa [3], 16 µg/mL (≈ 41.1 µM); against Pseudomonas aeruginosa [4], 16 µg/mL (≈ 41.1 µM); with Pseudomonas aeruginosa [5], 0.25 µg/mL (≈ 0.642 µM); against Pseudomonas aeruginosa [6] it was 0.125 µg/mL (≈ 0.321 µM); with Pseudomonas aeruginosa [7], 0.125 µg/mL. Further, the hemolysis at 1 h, 384 ug/ml in series [8] stood at 40%.

Regarding `O=C(O)c1cn(C2CC2)c2cc(N3CCNCC3)c(F)cc2c1=O` [CIPROFLOXACIN], the MIC was 32 µg/mL in the series with Pseudomonas aeruginosa [1], 16 µg/mL (≈ 48.3 µM) in the series with Pseudomonas aeruginosa [3] and 16 µg/mL (≈ 48.3 µM) in the series on Pseudomonas aeruginosa [4]. Further, the hemolysis at 1 h in series [2] is less than 10%.
